In brackets after ≈: the same amount, converted by molar mass.
Experiments:
Plasmodium falciparum [1] = test: Antimalarial activity against chloroquine-sensitive Plasmodium falciparum 3D7A infected in type A rhesus-positive human erythrocytes assessed as [3H]hypoxanthine incorporation after 48 hrs by scintillation counting; format: functional, organism-based
Method in brief: (§1)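 Modified semiautomated microdilution: compounds dissolved in DMSO, diluted in RPMI 1640 with 10% v/v human plasma, serial 1:2 dilutions in triplicate. Infected erythrocytes at 3% hematocrit, 0.25−0.55% parasitemia. [3H]hypoxanthine at 12.5−16 μCi/mL final. Incubated 48 h, 37 °C, in 5% O2/3% CO2/92% N2. Harvested on fiberglass strips, scintillation counted. IC50 by nonlinear regression of concentration−response curves.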

Plasmodium falciparum [2] = test: Antimalarial activity against chloroquine-resistant Plasmodium falciparum W2 infected in type A rhesus-positive human erythrocytes assessed as [3H]hypoxanthine incorporation after 48 hrs by scintillation counting; format: functional, organism-based; method in brief: as §1
Plasmodium falciparum [3] = test: Ratio of IC50 for azithromycin to compound IC50 for chloroquine-sensitive Plasmodium falciparum 3D7A infected in type A rhesus-positive human erythrocytes assessed as [3H]hypoxanthine incorporation after 48 hrs by scintillation counting; format: functional
Plasmodium falciparum [4] = test: Ratio of IC50 for azithromycin to compound IC50 for chloroquine-resistant Plasmodium falciparum W2 infected in type A rhesus-positive human erythrocytes assessed as [3H]hypoxanthine incorporation after 48 hrs by scintillation counting; format: functional
HepG2 = test: Cytotoxicity against human HepG2 cells after 24 hrs by MTS assay; format: cell-based; conditions: HepG2, 24 h
Method in brief: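 Hep G2 cells were kept in RPMI 1640 with 10% FBS at 37 °C and 5% CO2. Wells held 50000 cells and received 1:2 serial dilutions of compound (DMSO stock diluted in medium) for 24 h. MTS reagent was then added for 2 h, absorbance was read at 490 nm, and IC50 was taken from response curves.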

[5] = Selectivity ratio of IC50 for human HepG2 cells to IC50 for chloroquine-sensitive Plasmodium falciparum 3D7A; format: ADME, cell-based; conditions: HepG2 cells versus Plasmodium falciparum 3D7A, read-out: Ratio IC50
Method in brief: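 Selectivity is the HepG2 IC50 divided by the P. falciparum IC50. For HepG2, 50000 cells per well in RPMI 1640 with 10% FBS were exposed to 1:2 serial dilutions for 24 h at 37 °C, 5% CO2. MTS was added for 2 h and absorbance read at 490 nm. Parasite IC50 came from the 48 h [3H]hypoxanthine assay.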

Streptococcus pneumoniae = test: Antibacterial activity against Streptococcus pneumoniae isolate SP030 by broth microdilution method; format: functional
Method in brief: (§2)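 Standard broth microdilution MIC against macrolide-sensitive strains. For streptococci, 5% horse serum replaced lysed horse blood in the broth, and inocula were grown on Columbia agar with 5% sheep blood. S. aureus was grown on Mueller–Hinton agar.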

Streptococcus pyogenes = test: Antibacterial activity against Streptococcus pyogenes isolate 3565 by broth microdilution method; format: functional; method in brief: as §2
Staphylococcus aureus = test: Antibacterial activity against Staphylococcus aureus ATCC 13709 by broth microdilution method; format: functional; method in brief: as §2
[6] = Aqueous solubility of the compound at pH 4; format: physicochemical
[7] = Selectivity ratio of IC50 for human HepG2 cells to IC50 for chloroquine-sensitive Plasmodium falciparum 3D7A; conditions: HepG2 cells versus Plasmodium falciparum 3D7A

SMILES	IC50 (Plasmodium falciparum [1]) [µM]	IC50 (Plasmodium falciparum [2]) [µM]	Ratio IC50 (Plasmodium falciparum [3])	Ratio IC50 (Plasmodium falciparum [4])	IC50 (HepG2) [µM]	selectivity ratio [5]	MIC (Streptococcus pneumoniae) [µg/mL]	MIC (Streptococcus pyogenes) [µg/mL]	MIC (Staphylococcus aureus) [µg/mL]	solubility [6] [µg/mL]	selectivity ratio [7]
CC[C@H]1OC(=O)[C@H](C)[C@@H](O[C@H]2C[C@@](C)(OC)[C@@H](O)[C@H](C)O2)[C@H](C)[C@@H](O[C@@H]2O[C@H](C)C[C@H](N(C)C)[C@H]2OCCCNc2ccnc3cc(Cl)ccc23)[C@](C)(O)C[C@@H](C)CN(C)[C@H](C)[C@@H](O)[C@]1(C)O	0.021	0.01	3	3	45	132	64 (≈ 66.1 µM)	64 (≈ 66.1 µM)	> 64	> 10000	132
CCN(CC)CCCC(C)Nc1ccnc2cc(Cl)ccc12 (centres undefined) [CHLOROQUINE]	–	–	–	–	–	–	> 64	> 64	> 64	–	–
CC[C@H]1OC(=O)[C@H](C)[C@@H](O[C@H]2C[C@@](C)(OC)[C@@H](O)[C@H](C)O2)[C@H](C)[C@@H](O[C@@H]2O[C@H](C)C[C@H](N(C)C)[C@H]2O)[C@](C)(O)C[C@@H](C)CN(C)[C@H](C)[C@@H](O)[C@]1(C)O [AZITHROMYCIN]	–	–	–	–	–	132	≤ 0.125	≤ 0.125	0.5 (≈ 0.668 µM)	–	132
CC[C@H]1OC(=O)[C@H](C)[C@@H](O)[C@H](C)[C@@H](O[C@@H]2O[C@H](C)C[C@H](N(C)C)[C@H]2OCCCNc2ccnc3cc(Cl)ccc23)[C@](C)(O)C[C@@H](C)CN(C)[C@H](C)[C@@H](O)[C@]1(C)O	0.037	0.025	3	3	83	132	> 64	> 64	> 64	> 10000	132
CC[C@H]1OC(=O)[C@H](C)[C@@H](O)[C@H](C)[C@@H](O[C@@H]2O[C@H](C)C[C@H](N(C)C)[C@H]2OCCCNC(=O)CNc2ccnc3ccccc23)[C@](C)(O)C[C@@H](C)CN(C)[C@H](C)[C@@H](O)[C@]1(C)O	1.66	0.815	3	3	–	132	–	–	–	> 10000	132
CC[C@H]1OC(=O)[C@H](C)[C@@H](O[C@H]2C[C@@](C)(OC)[C@@H](O)[C@H](C)O2)[C@H](C)[C@@H](O[C@@H]2O[C@H](C)C[C@H](N(C)C)[C@H]2OCCCNC(=O)CCCNc2ccnc3cc(Cl)ccc23)[C@](C)(O)C[C@@H](C)CN(C)[C@H](C)[C@@H](O)[C@]1(C)O	0.029	0.019	3	3	50	132	> 64	> 64	> 64	> 10000	132
CC[C@H]1OC(=O)[C@H](C)[C@@H](O)[C@H](C)[C@@H](O[C@@H]2O[C@H](C)C[C@H](N(C)C)[C@H]2OCCCNCc2cnc3ccccc3c2)[C@](C)(O)C[C@@H](C)CN(C)[C@H](C)[C@@H](O)[C@]1(C)O	1.37	0.286	3	3	> 100	–	> 64	> 64	> 64	> 10000	–
CC[C@H]1OC(=O)[C@H](C)[C@@H](O[C@H]2C[C@@](C)(OC)[C@@H](O)[C@H](C)O2)[C@H](C)[C@@H](O[C@@H]2O[C@H](C)C[C@H](N(C)C)[C@H]2OCCCNc2ccnc3ccccc23)[C@](C)(O)C[C@@H](C)CN(C)[C@H](C)[C@@H](O)[C@]1(C)O	0.064	0.035	3	3	80	132	32 (≈ 34.3 µM)	32 (≈ 34.3 µM)	16 (≈ 17.1 µM)	> 10000	132
CC[C@H]1OC(=O)[C@H](C)[C@@H](O[C@H]2C[C@@](C)(OC)[C@@H](O)[C@H](C)O2)[C@H](C)[C@@H](O[C@@H]2O[C@H](C)C[C@H](N(C)C)[C@H]2OCCCN(C)Cc2cnc3ccccc3c2)[C@](C)(O)C[C@@H](C)CN(C)[C@H](C)[C@@H](O)[C@]1(C)O	0.466	0.047	3	3	23	49	> 64	> 64	> 64	> 10000	49
CC[C@H]1OC(=O)[C@H](C)[C@@H](O[C@H]2C[C@@](C)(OC)[C@@H](O)[C@H](C)O2)[C@H](C)[C@@H](O[C@@H]2O[C@H](C)C[C@H](N(C)C)[C@H]2OCCCNC(=O)CNc2ccnc3cc(Cl)ccc23)[C@](C)(O)C[C@@H](C)CN(C)[C@H](C)[C@@H](O)[C@]1(C)O	0.014	0.009	3	3	28	132	> 64	> 64	> 64	> 10000	132
CC[C@H]1OC(=O)[C@H](C)[C@@H](O)[C@H](C)[C@@H](O[C@@H]2O[C@H](C)C[C@H](N(C)C)[C@H]2OCCCN(C)Cc2cnc3ccccc3c2)[C@](C)(O)C[C@@H](C)CN(C)[C@H](C)[C@@H](O)[C@]1(C)O	1.29	0.311	3	3	> 100	–	> 64	> 64	> 64	> 10000	–
CC[C@H]1OC(=O)[C@H](C)[C@@H](O)[C@H](C)[C@@H](O[C@@H]2O[C@H](C)C[C@H](N(C)C)[C@H]2OCCCNC(=O)CCCNc2ccnc3cc(Cl)ccc23)[C@](C)(O)C[C@@H](C)CN(C)[C@H](C)[C@@H](O)[C@]1(C)O	0.402	0.224	3	3	75	132	> 64	> 64	> 64	> 10000	132
CC[C@H]1OC(=O)[C@H](C)[C@@H](O[C@H]2C[C@@](C)(OC)[C@@H](O)[C@H](C)O2)[C@H](C)[C@@H](O[C@@H]2O[C@H](C)C[C@H](N(C)C)[C@H]2OCCC(=O)NCCNc2ccnc3cc(Cl)ccc23)[C@](C)(O)C[C@@H](C)CN(C)[C@H](C)[C@@H](O)[C@]1(C)O	0.018	0.013	3	3	18	132	64 (≈ 62.5 µM)	64 (≈ 62.5 µM)	64 (≈ 62.5 µM)	> 10000	132
CC[C@H]1OC(=O)[C@H](C)[C@@H](O)[C@H](C)[C@@H](O[C@@H]2O[C@H](C)C[C@H](N(C)C)[C@H]2OCCCNC(=O)CNc2ccnc3cc(Cl)ccc23)[C@](C)(O)C[C@@H](C)CN(C)[C@H](C)[C@@H](O)[C@]1(C)O	0.138	0.084	3	3	> 100	132	> 64	> 64	> 64	> 10000	132
CC[C@H]1OC(=O)[C@H](C)[C@@H](O[C@H]2C[C@@](C)(OC)[C@@H](O)[C@H](C)O2)[C@H](C)[C@@H](O[C@@H]2O[C@H](C)C[C@H](N(C)C)[C@H]2OCCCN(C)Cc2ccnc3ccccc23)[C@](C)(O)C[C@@H](C)CN(C)[C@H](C)[C@@H](O)[C@]1(C)O	0.248	0.049	3	3	45	132	> 64	> 64	> 64	> 10000	132
CC[C@H]1OC(=O)[C@H](C)[C@@H](O[C@H]2C[C@@](C)(OC)[C@@H](O)[C@H](C)O2)[C@H](C)[C@@H](O[C@@H]2O[C@H](C)C[C@H](N(C)C)[C@H]2OCCCNCc2cnc3ccccc3c2)[C@](C)(O)C[C@@H](C)CN(C)[C@H](C)[C@@H](O)[C@]1(C)O	0.228	0.046	3	3	20	88	> 64	> 64	> 64	> 10000	88
